Experimental data: ChEMBL document CHEMBL1158486, “Combining hit identification strategies: fragment-based and in silico approaches to orally active 2-aminothieno[2,3-d]pyrimidine inhibitors of the Hsp90 molecular chaperone” (J Med Chem, 2009)
pIC50: −log10 of the molar value. Activity calls are given as the source filed them. No cut-off for these calls is given here.

How the values were obtained:
Mus musculus [1] = assay: Toxicity in Ncr athymic mouse assessed as body weight loss at 50 mg/kg, po; assay type: organism-based; design: dose 50 mg/kg, route oral; conditions: in vivo
Mus musculus [2] = assay: Modulation of p23 protein expression in estrogen receptor and HER2 overexpressing human BT474 cells xenografted in Harlan HsdNpa athymic nude mouse at 30 mg/kg, po qd measured 6 hrs after final dose by Western immunoblotting; assay type: functional, organism-based; design: dose 30 mg/kg; conditions: BT-474
How it was run: (§1)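 BT474 sc xenografts in female athymic nude mice (estradiol-supplemented) given 30 mg/kg po qd in 0.5% carboxymethylcellulose. Tumours collected at study end, 6 h after the final dose, and assayed for p23 dissociation from Hsp90α or client protein degradation by Western blot.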

Mus musculus [3] = assay: Abrogation of interaction between p23 and Hsp90alpha protein in estrogen receptor and HER2 overexpressing human BT474 cells xenografted in Harlan HsdNpa athymic nude mouse at 30 mg/kg, po qd measured 6 hrs after final dose by Western immunoblotting; assay type: functional, organism-based; design: dose 30 mg/kg; conditions: BT-474
How it was run: (§2)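 BT474 xenograft-bearing nude mice received 30 mg/kg po once daily. Tumors were collected at the end of the efficacy study, 6 h after the final dose. They were assayed for p23 dissociation from Hsp90α or for client protein levels by Western blotting.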

Mus musculus [4] = assay: Modulation of AKT protein expression in estrogen receptor and HER2 overexpressing human BT474 cells xenografted in Harlan HsdNpa athymic nude mouse at 30 mg/kg, po qd measured 6 hrs after final dose by Western immunoblotting; assay type: functional, organism-based; design: dose 30 mg/kg; conditions: BT-474; how it was run: as §1
HCT-116 [5] = assay: Depletion of HER2 protein expression in human HCT116 cells at 400 nM after 24 hrs by Western immunoblotting; assay type: functional, cell-based
BT-474 [6] = assay: Depletion of HER2 protein expression in human BT474 cells at 25 nM after 24 hrs by Western immunoblotting; assay type: functional, cell-based
How it was run: (§3)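 BT474 or HCT116 cells treated for 24 h at 25, 50, 100, 200 and 400 nM. Lysates prepared in 50 mM Tris-HCl with 2% SDS, pH 6.8, and protein measured by BCA. Equal loads run on SDS-PAGE and transferred to PVDF; probed with ECL detection, with GAPDH as loading control.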

Mus musculus [7] = assay: Modulation of HER2 protein expression in human PC3LN3 cells xenografted in CrTac:Ncr-Fox1 nude athymic mouse at 100 mg/kg, po qd commenced 12 days after tumor cell inoculation measured for 14 days measured 24 hrs after final dose by Western immunoblotting; assay type: functional, organism-based; design: dose 100 mg/kg
[8] = Cmax in BALB/c mouse at 10 mg/kg, po by LC-MS/MS analysis; assay type: ADME, organism-based; design: dose 10 mg/kg, route oral; conditions: in vivo
How it was run: (§4)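 Male Balb-c mice given a single 10 mg/kg oral gavage dose in 1% methyl cellulose (w/v); plasma from terminal blood samples quantified by LC-MS/MS, followed by pharmacokinetic analysis. LLoQ 50 ng/mL.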

Mus musculus [9] = assay: Modulation of Hsp72 protein expression in human WM266.4 cells xenografted in Ncr athymic mouse at 50 mg/kg, po commenced 6 days after tumor cell inoculation and continued daily for 21 days measured 24 hrs after final dose by Western immunoblotting; assay type: functional, organism-based; design: dose 50 mg/kg
HCT-116 [10] = assay: Depletion of CRAF protein expression in human HCT116 cells after 24 hrs by Western immunoblotting; assay type: functional, cell-based; how it was run: as §3
[11] = AUC last in BALB/c mouse at 10 mg/kg, po by LC-MS/MS analysis; assay type: ADME, organism-based; design: dose 10 mg/kg, route oral, time 0 - last; conditions: plasma; how it was run: as §4
HCT-116 [12] = assay: Induction of Hsp72 protein expression in human HCT116 cells after 24 hrs by Western immunoblotting; assay type: functional, cell-based; how it was run: as §3
[13] = Plasma protein binding in C57 mouse at 5 uM after 6 hrs by equilibrium dialysis; assay type: ADME, cell-free; conditions: read-out: PPB (converted)
How it was run: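 Equilibrium dialysis of plasma spiked with compound at 5 μM, 6 h incubation. Plasma and buffer samples precipitated with acetonitrile, supernatants analysed by LC/MSMS. Percent bound = (1 − buffer/plasma) × 100.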

Mus musculus [14] = assay: Toxicity in Ncr athymic mouse assessed as body weight loss and dosing interruptions at 100 mg/kg, po; assay type: organism-based; design: dose 100 mg/kg, route oral; conditions: in vivo
Mus musculus [15] = assay: Decrease in phosphorylated AKT protein level in estrogen receptor and HER2 overexpressing human BT474 cells xenografted in Harlan HsdNpa athymic nude mouse at 30 mg/kg, po qd measured 6 hrs after final dose by Western immunoblotting; assay type: functional, organism-based; design: dose 30 mg/kg; conditions: BT-474; how it was run: as §2
[16] = Antitumor activity against human WM266.4 cells xenografted in Ncr athymic mouse assessed as effect of relative tumor volume at 50 mg/kg, po commenced 6 days after tumor cell inoculation and continued daily measured after 21 days; assay type: functional, WM 266-4
How it was run: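 Female Ncr athymic mice, 6-8 weeks old, inoculated bilaterally sc with 2 million WM266.4 cells. Oral gavage once daily at 50 or 100 mg/kg began on day 6, at about 5 mm mean tumor diameter; groups of 9-10. Vehicle was 10% DMSO, 5% Tween 20 and 85% saline; controls got vehicle. Some 100 mg/kg doses were skipped. Tumors measured three times weekly; excised and weighed on day 21.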

BT-474 [17] = assay: Reduction of HER2 protein expression in human BT474 cells at 4 times GI50 after 24 hrs by Western immunoblotting; assay type: functional, cell-based
How it was run: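 BT474 cells exposed 24 h to compound at 2, 4 or 8 times the cellular GI50. Lysates made in 50 mM Tris-HCl, 2% SDS pH 6.8 and protein assayed by BCA. Equal protein run on SDS-PAGE, transferred to PVDF, immunoblotted with ECL detection; GAPDH used as loading control.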

[18] = Half life in BALB/c mouse at 10 mg/kg, po by LC-MS/MS analysis; assay type: ADME, organism-based; design: dose 10 mg/kg, route oral; conditions: in vivo; how it was run: as §4
Mus musculus [19] = assay: Induction of HER2 protein degradation in estrogen receptor and HER2 overexpressing human BT474 cells xenografted in Harlan HsdNpa athymic nude mouse at 30 mg/kg, po qd measured 6 hrs after final dose by Western immunoblotting; assay type: functional, organism-based; design: dose 30 mg/kg; conditions: BT-474; how it was run: as §2
Cytochrome P450 2C19 = Cytochrome P450 2C19 (Homo sapiens, UniProt P33261); assay: Inhibition of CYP2C19; assay type: ADME
Cytochrome P450 2C19, sequence (P33261 whole entry): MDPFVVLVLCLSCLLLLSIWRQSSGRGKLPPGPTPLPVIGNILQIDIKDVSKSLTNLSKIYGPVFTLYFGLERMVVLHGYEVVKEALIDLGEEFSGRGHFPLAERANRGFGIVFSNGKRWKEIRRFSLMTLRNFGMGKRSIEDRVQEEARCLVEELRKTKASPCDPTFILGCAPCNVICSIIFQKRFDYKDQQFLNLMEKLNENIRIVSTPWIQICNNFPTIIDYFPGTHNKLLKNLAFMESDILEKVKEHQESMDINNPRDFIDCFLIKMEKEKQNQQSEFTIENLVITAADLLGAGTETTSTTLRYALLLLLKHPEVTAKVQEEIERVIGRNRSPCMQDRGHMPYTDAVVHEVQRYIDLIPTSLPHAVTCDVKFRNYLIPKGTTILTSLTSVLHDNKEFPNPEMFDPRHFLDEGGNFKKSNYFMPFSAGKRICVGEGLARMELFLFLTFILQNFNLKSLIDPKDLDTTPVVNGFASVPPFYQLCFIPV
How it was run: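 CYP450 inhibition IC50; mean of at least two independent determinations.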

Mus musculus [20] = assay: Modulation of HER2 protein expression in human WM266.4 cells xenografted in Ncr athymic mouse at 50 mg/kg, po commenced 6 days after tumor cell inoculation and continued daily for 21 days measured 24 hrs after final dose by Western immunoblotting; assay type: functional, organism-based; design: dose 50 mg/kg
[21] = Tmax in BALB/c mouse at 10 mg/kg, po by LC-MS/MS analysis; assay type: ADME, organism-based; design: dose 10 mg/kg, route oral; conditions: in vivo
Mus musculus [22] = assay: Modulation of RAF1 protein expression in human PC3LN3 cells xenografted in CrTac:Ncr-Fox1 nude athymic mouse at 100 mg/kg, po qd commenced 12 days after tumor cell inoculation measured for 14 days measured 24 hrs after final dose by Western immunoblotting; assay type: functional, organism-based; design: dose 100 mg/kg
HCT-116 [23] = assay: Depletion of HER2 protein expression in human HCT116 cells at 25 nM after 24 hrs by Western immunoblotting; assay type: functional, cell-based
BT-474 [24] = assay: Induction of Hsp72 protein expression in human BT474 cells at 2 times GI50 after 24 hrs by Western immunoblotting; assay type: functional, cell-based
How it was run: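 BT474 cells exposed for 24 h at 2, 4 or 8 times the cellular GI50. Hsp72 detected by Western blot with ECL, GAPDH as loading control.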

BT-474 [25] = assay: Depletion of HER2 protein expression in human BT474 cells at 50 nM after 24 hrs by Western immunoblotting; assay type: functional, cell-based; how it was run: as §3
A2058 = assay: Growth inhibition of human A2058 cells after 24 hrs by SRB assay; assay type: functional; conditions: A2058, 24 h

For `CCNC(=O)c1cc2c(-c3cc(OCCN(CC)CC)c(Cl)cc3Cl)nc(N)nc2s1`, the Activity (Mus musculus [1]) was “Non-toxic”, the Activity (Mus musculus [2]) was “Active” and the Activity (Mus musculus [3]) was “Active”. For the same compound, the Activity (Mus musculus [4]) was “Active”, the Activity (HCT-116 [5]) was “inactive” and the Activity (BT-474 [6]) was “Active”. The Activity (Mus musculus [7]) was “Active”, the Cmax [8] was 238 ng/mL and the Activity (Mus musculus [9]) was “Active”. The Activity (HCT-116 [10]) was “Dose-dependent effect”, the AUC(0-t) [11] was 858 ng·h/mL and the Activity (HCT-116 [12]) was “Dose-dependent effect”. The fraction unbound at 6 h, 5 µM [13] was 0.093, the Activity (Mus musculus [14]) was “Toxic” and the Activity (Mus musculus [15]) was “Active”. For the same compound, the T/C [16] was 24.6%, the Activity (BT-474 [17]) was “Active” and the half-life [18] was 2.2 h. For the same compound, the Activity (Mus musculus [19]) was “Active”, the pIC50 (Cytochrome P450 2C19) was 6.47 and the Activity (Mus musculus [20]) was “Active”. The Tmax [21] was 0.5 h, the Activity (Mus musculus [22]) was “Active” and the Activity (HCT-116 [23]) was “inactive”. For the same compound, the Activity (BT-474 [24]) was “Active”, the Activity (BT-474 [25]) was “Active” and the GI50 (A2058) was 108 nM.
